# OX1R antag-1: antagonists of human orexin 1 receptor (OX1R) | Orexin/Hypocretin receptor type 1 (Homo sapiens), O43613 | OX1R-expressing cells, FRET antagonist read-out | inhibition, % at 6.6 µM | 330,000 tested, 1.8% active | AID 485270, 2010; in the data active = inhibition mostly above about 38%, no sharp cut-off; inactive = mostly below about 40%;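 note: 0% = agonist challenge alone and 100% = reference antagonist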
# Target sequence (O43613 whole entry, looked up): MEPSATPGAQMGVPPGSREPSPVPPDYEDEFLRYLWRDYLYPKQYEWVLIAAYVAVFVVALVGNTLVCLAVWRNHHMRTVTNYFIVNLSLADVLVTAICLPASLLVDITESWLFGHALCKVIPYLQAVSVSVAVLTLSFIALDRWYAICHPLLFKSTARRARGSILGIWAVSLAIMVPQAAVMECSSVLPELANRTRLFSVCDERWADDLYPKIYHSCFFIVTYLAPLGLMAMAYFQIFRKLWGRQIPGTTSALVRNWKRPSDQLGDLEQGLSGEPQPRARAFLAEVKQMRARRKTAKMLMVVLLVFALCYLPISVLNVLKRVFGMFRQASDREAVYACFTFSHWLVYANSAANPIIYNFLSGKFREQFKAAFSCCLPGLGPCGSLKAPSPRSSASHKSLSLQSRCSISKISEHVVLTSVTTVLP
# GPR7 antag: GPR7 receptor antagonists, primary screen, cell-based, fluorescence, single concentration. GPR7-expressing cells, fluorescence antagonist assay. 290,000 tested, 1.1% active. inhibition, % at 4.4 µM. Neuropeptides B/W receptor type 1 (Homo sapiens), P48145. AID 1861, 2009; in the data active = inhibition above about 16%, passing the limit was not always enough;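 note: cells stimulated with the agonist NPW; 0% = agonist with vehicle and 100% = vehicle without agonist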
# CHO parental Ca: ATP-evoked calcium signal inhibitors, parental CHO, primary screen, counter-screen for OX1R antagonist project, cell-based, fluorescence, Fluo-8 calcium dye; inhibition, % at 5.6 µM; 330,000 tested, 0.63% active; parental CHO-K1, ATP-induced calcium, Fluo-8 fluorescence;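 active = inhibition above that plate's mean sample inhibition plus 3 SD, cut at about 26% in these data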;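 note: 0% = ATP-challenged DMSO wells and 100% = DMSO wells without ATP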
#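 Material – parental CHO cells · Reagent – ATP stimulus · Compound – single nominal dose of 5.6 µM per compound · Detection – Fluo-8 fluorescence · Read-out basis – percent inhibition of calcium signal · Controls – ATP-challenged DMSO wells low, unchallenged DMSO wells high · Repeats – no replicates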
# OX1R antag-2: OX1R (HCRTR1) antagonists, primary screen, fluorescence, CHO/OX1R cells, Fluo-8 calcium, orexin A | Orexin/Hypocretin receptor type 1 (Homo sapiens), O43613 | Fluo-8 calcium fluorescence | inhibition, % at 5 µM | 330,000 tested, 0.43% active | AID 434989, 2010;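 active = inhibition above its plate's threshold, mean inhibition of all tested compounds on the plate plus 3 SD, cut at about 37% in these data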;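 note: 0% = orexin A challenge wells and 100% = SB-334867-A antagonist wells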
# GalR3 antagonist: GalR3 antagonists in HEK293 cells, primary screen, cell-based, fluorescence readout; Galanin receptor type 3 (Homo sapiens), O60755; inhibition, % at 3 µM; 360,000 tested, 0.44% active; HEK293 GalR3-CNG cAMP membrane potential fluorescence; galR3 body fused to GalR1 C-terminus;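 active = inhibition above the screen-wide average plus 3 SD, cut at about 13% in these data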;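 note: forskolin and galanin both at EC90 stimulate the cells; cAMP rise reported by CNG channel membrane potential dye signal; 0% = forskolin plus galanin with DMSO and 100% = forskolin alone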
# OX1R HTRF conf: OX1R (HCRTR1) antagonists, confirmation, cell-based, HTRF; shares compounds with OX1R antag-1; OX1R-expressing cells, HTRF antagonist assay; inhibition, % at 6.6 µM; 1,800 tested, 49% active; AID 492964, 2010; in the data active = inhibition above about 55%;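 note: CHO cells expressing OX1R stimulated with orexin A at about EC80; 0% = agonist challenge alone and 100% = reference antagonist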
# CHO-K1 HTRF: signal inhibition in parental CHO-K1 cells, counter-screen for OX1R antagonist project, cell-based, HTRF. shares compounds with OX1R antag-1. HTRF counterscreen. inhibition, % at 6.6 µM. 1,800 tested, 48% active. AID 493232, 2011; in the data active = inhibition above about 17%;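 note: 0% = agonist challenge with vehicle and 100% = vehicle alone without agonist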
# * hit, by the source's call; · = no result given. A selection: hits, their analogues and other compounds. The true share with any hit is near 3.1%.
SMILES,OX1R antag-1,GPR7 antag,CHO parental Ca,OX1R antag-2,GalR3 antagonist,OX1R HTRF conf,CHO-K1 HTRF
O=C(NCC1CCCO1)c1ccc2c(c1)S(=O)(=O)c1ccccc1C2=O (stereo not drawn),81*,·,-20,-14,1,61*,63*
CCCN(CCC)CCCNC(=O)c1cc2cc3ccc(OC)cc3nc2o1,123*,-14,-7,-14,-4,36,58*
COCC(C)NC(=O)c1cccc([N+](=O)[O-])c1 (stereo not drawn),127*,-8,-1,2,1,19,19*
C=C1C(=O)C23C(O)C1CCC2C12COC3(O)C(O)C1C(C)(C)CCC2O (stereo not drawn),·,·,·,·,-4,·,·
CCCCOc1ccc(OCCSc2nc3ccccc3n2CC(=O)O)cc1,16,27,-9,8,-10,·,·
Cc1cnc([N+](=O)[O-])n1CCOC(=O)NC(=O)c1cccc(F)c1,78*,7,-15,-14,-2,60*,16
CCN(CC(=O)Nc1ccc(NC(C)=O)cc1)C(=O)COc1ccc2ccccc2c1,6,·,-21,-12,-4,·,·
O=C1C2C(C(=O)N1/N=C/c1ccc([N+](=O)[O-])o1)C1C=CC2C12CC2 (stereo not drawn),80*,4,-15,-18,-3,47,59*
CSc1nc(N)nc(SCC(=O)Nc2ccc(Cl)cc2)c1C#N,19,-6,11,-6,-8,·,·
COc1ccc(-c2ccc(C(=O)Nc3ccc(C(C)C)cc3)c3occc23)c(C)c1,·,·,·,·,-5,·,·
O=C1NCCN1c1ncc([N+](=O)[O-])s1,82*,·,6,-2,-2,63*,88*
C[C@H](CO)N1C[C@H](C)[C@@H](CN(C)C(=O)Nc2ccc(F)cc2)Oc2cc(Br)ccc2S1(=O)=O,·,·,·,·,-4,·,·
CCCC[n+]1ccn(C2=C([O-])c3ccccc3C(=O)/C2=N\S(=O)(=O)c2ccccc2)c1,165*,-5,-25,-28,-4,55,94*
COCCN(C(=O)Cc1cccs1)C(C(=O)NCc1ccc(OC)cc1)c1ccc(C)cc1 (stereo not drawn),7,-10,-14,-4,2,·,·
O=C(COC(=O)/C=C/c1cccc(F)c1)Nc1ccc2[nH]c(=O)[nH]c2c1,16,·,3,-4,-5,·,·
Cc1nn2c(nc1=O)SCC(c1ccccc1)=N2,145*,-9,-2,-15,-5,39,62*
Cc1ccc(N=Nc2c(=O)[nH]n3c(C)cc(C)nc23)cc1,174*,-6,-14,-25,-5,48,80*
CN1C(=O)C2(N=c3ccccc3=N2)c2ccccc21,79*,-2,-10,3,·,86*,-3
CCC(c1nc2ccccc2[nH]1)n1c(C)nc2ccccc21 (stereo not drawn),·,·,·,·,2,·,·
Cc1c(NS(=O)(=O)c2cccs2)cccc1-c1nc2cccnc2s1,34,-2,-14,6,-1,·,·
Cc1cc(Br)cn2c(Cc3ccccc3)c(-c3ccccc3)nc12,·,·,·,·,-2,·,·
CC1(C)OC(=O)C(=NNc2ccc(O)cc2)C(=O)O1,82*,-8,23,-4,2,19,24*
CN1CCCCC(NC(=O)c2cccc(F)c2)C1=O (stereo not drawn),·,·,·,·,-9,·,·
CCOC(=O)c1cc2c(=O)n3ccccc3nc2n(CC(C)C)c1=NC(=O)c1ccco1,117*,-2,-5,-32,-5,54,40*
Brc1cccc(-c2nnc(SCc3nc4ccccc4[nH]3)o2)c1,80*,-4,-14,-3,-3,28,0
SMILES,OX1R antag-1,GPR7 antag,CHO parental Ca,OX1R antag-2,GalR3 antagonist,OX1R HTRF conf,CHO-K1 HTRF
CC(C)CC(=O)N1CC=CC[C@@H](c2ccc(Cl)cc2)N(Cc2ccc(Cl)cc2)C(=O)[C@@H]1Cc1ccccc1,·,·,·,·,-6,·,·
CCOc1ccc(/C=N/NC(=O)c2cc3c(OC)cccc3[nH]2)cc1,24,-6,8,-19,-11,·,·
O=C(/C=C/c1ccccc1)c1ccc2c(c1)OCO2,6,-7,-21,-14,-2,·,·
CCCc1nc2ccc(C(=O)OC)cn2c1Cc1ccc(C)cc1,·,·,·,·,-5,·,·
CCOC(=O)C(=O)N=Nc1c(O)n(C)c2ccccc12,183*,-12,-6,-91,-3,49,75*
CCCCN1C=CC(=C2N=c3cccc([N+](=O)[O-])c3=N2)C=C1,157*,2,6,-1,1,59*,100*
O=C1CC(=O)c2c1cccc2[N+](=O)[O-],·,-13,·,·,·,·,·
CN(C)C(CNC(=O)c1cc2ccccc2oc1=O)c1ccccc1 (stereo not drawn),92*,1,-7,-37,-7,35,43*
COC(=O)C1=C(C)N(Cc2cccc(C(F)(F)F)c2)C(=NCc2cc(OC)c(OC)c(OC)c2)NC1c1cccc(F)c1 (stereo not drawn),·,·,·,·,-1,·,·
O=C(NC1CCCCC1)C1CC(=O)N(c2cccc([N+](=O)[O-])c2)C1 (stereo not drawn),88*,-10,10,1,-1,35,7
CCC(Oc1ccccc1)C(=O)Nc1ncc([N+](=O)[O-])s1 (stereo not drawn),79*,-12,9,3,-8,29,15
Cc1ccccc1S(=O)(=O)N1CCCc2nc(-c3ccccc3)ccc21,·,·,·,·,-6,·,·
Cc1ccc2nsnc2c1S(=O)(=O)NCc1ccncc1,103*,-6,-10,-12,0,31,37*
O=C1c2cccc3cccc(c23)C(=O)N1c1ccncc1,111*,-4,-15,-12,-4,54,67*
Cc1nnc(N/N=C\c2ccc(-c3cccc(C(=O)O)c3)o2)n1N,115*,-3,1,-1,-9,48,33*
CCN(CC)c1ccc2nc3ccccc3[n+](CC)c2c1,149*,-17,-8,1,·,110*,157*
CCCC#C/C(CCC)=C1\c2ccccc2C(=O)N1c1ccccc1,·,·,·,·,-6,·,·
COc1ccc(OC)c(C2=Nn3c(nnc3C3CCCCC3)SC2)c1,9,-4,-23,-24,-2,·,·
O=C(Nc1ccc(F)cc1)C(c1ccccc1)N1CCN(c2cccc(C(F)(F)F)n2)CC1 (stereo not drawn),·,·,·,·,-5,·,·
CNc1oc(-c2ccccc2Cl)nc1C#N,20,9,-4,-3,2,·,·
O=C1C(=C(c2ccccc2)N2CCOCC2)Cc2ccccc21,·,·,·,·,-4,·,·
